Drawing on ChEMBL document CHEMBL4138280, “Ribocyclophanes A-E, Glycosylated Cyclophanes with Antiproliferative Activity from Two Cultured Terrestrial Cyanobacteria” (J Nat Prod, 2018), this text covers IC50, Activity and viability for 7 compounds.

The source made the active and inactive calls. No cut-off for these calls is given here.

Test [1] has as its system MDA-MB-435. Description: Antiproliferative activity against human MDA-MB-435 cells after 96 hrs by CellTiter 96 AQueous one solution cell proliferation assay. Conditions: MDA-MB-435, 96 h. The class given is functional, cell-based. The method in brief: (§1)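 Cells kept in RPMI 1640 with 10% FBS, penicillin (100 units/mL) and streptomycin (100 μg/mL) at 37 °C, 5% CO₂. Log-phase cells were trypsinized and seeded at 5000 per well, then left overnight. DMSO solutions were serially diluted and added at 25, 5.0, 1.0, 0.2 and 0.04 μg/mL for 96 h at 37 °C. Viability was read by absorbance as percent viable cells versus solvent control.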

Test [2] has as its system MDA-MB-231. Description: Antiproliferative activity against human MDA-MB-231 cells after 96 hrs by CellTiter 96 AQueous one solution cell proliferation assay. The class given is functional, cell-based. The following applies: MDA-MB-231, 96 h. Put shortly: as §1
The subject of test [3] is MDA-MB-231. Description: Antiproliferative activity against human MDA-MB-231 cells at 0.04 to 25 ug/ml after 96 hrs by CellTiter 96 AQueous one solution cell proliferation assay.
In test [4] the test system is MDA-MB-435. Kind of test: Antiproliferative activity against human MDA-MB-435 cells at 0.04 to 25 ug/ml after 96 hrs by CellTiter 96 AQueous one solution cell proliferation assay.
Test [5] concerns MDA-MB-231. Kind of test: Antiproliferative activity against human MDA-MB-231 cells at 25 ug/ml after 96 hrs by CellTiter 96 AQueous one solution cell proliferation assay.
Test [6] deals with MDA-MB-435. Kind of test: Antiproliferative activity against human MDA-MB-435 cells at 25 ug/ml after 96 hrs by CellTiter 96 AQueous one solution cell proliferation assay.
The test system of test [7] is MDA-MB-435. Kind of test: Antiproliferative activity against human MDA-MB-435 cells assessed as viable cells at 1 ng/ml after 96 hrs by CellTiter 96 AQueous one solution cell proliferation assay relative to control. The class given is functional. Conditions: MDA-MB-435, 96 h, read-out: Activity.

On to `CCCC[C@H]1CCCC[C@H](C)Cc2cc(O)c(c(O)c2)[C@@H](CCCC)CCCC[C@H](C)[C@@H](O[C@@H]2OC[C@@H](O)[C@@H](O)[C@H]2O)c2cc(O)c1c(O)c2`, for which the IC50 in test [1] was determined as 1300 nM; in test [2], 1200 nM.
As to `CCCC[C@H]1CCCC[C@H](C)[C@@H](O[C@@H]2OC[C@@H](O)[C@@H](O)[C@H]2O)c2cc(O)c(c(O)c2)[C@@H](CCCC)CCCC[C@H](C)[C@@H](O[C@@H]2OC[C@@H](O)[C@@H](O)[C@H]2O)c2cc(O)c1c(O)c2`, the result in test [3] and in test [4] was Active.
For `CCCC[C@H]1CCCC[C@H](C)[C@@H](OC(C)=O)c2cc(O)c(c(O)c2)[C@@H](CCCC)CCCC[C@H](C)[C@@H](OC(C)=O)c2cc(O)c1c(O)c2`, the result in test [3] and in test [4] was Active.
Regarding `CCCC[C@H]1CCCC[C@H](C)[C@@H](OC(C)=O)c2cc(O)c(c(O)c2)[C@@H](CCCC)CCCC[C@H](C)[C@@H](O[C@@H]2OC[C@@H](O)[C@@H](O)[C@H]2O)c2cc(O)c1c(O)c2`, the IC50 came out at 600 nM in test [1] and 800 nM in test [2].
Turning to `CCCC[C@H]1CCCC[C@H](C)[C@@H](O)c2cc(O)c(c(O)c2)[C@@H](CCCC)CCCC[C@H](C)[C@@H](O[C@@H]2OC[C@@H](O)[C@@H](O)[C@H]2O)c2cc(O)c1c(O)c2`, the outcome in test [3] and in test [4] was Active.
Consider `CCCCC(Cl)CCCC[C@H](C)[C@@H](O[C@@H]1OC[C@@H](O)[C@@H](O)[C@H]1O)c1cc(O)c([C@@H](CCCC)CCCC[C@H](C)[C@@H](OC(C)=O)c2cc(O)cc(O)c2)c(O)c1` (stereo partly drawn), for which the result in test [5] and in test [6] was inactive.
Consider `CC[C@]1(O)C[C@@H]2CN(CCc3c([nH]c4ccccc34)[C@@](C(=O)OC)(c3cc4c(cc3OC)N(C)[C@H]3[C@@](O)(C(=O)OC)[C@H](OC(C)=O)[C@]5(CC)C=CCN6CC[C@]43[C@@H]65)C2)C1` [VINBLASTINE], for which, in test [7], the viability at 0.001 µg/mL stood at 49%.
